Reference: ChEMBL document CHEMBL1123803, “Synthesis and biological activities of pseudopeptide analogues of the C-terminal heptapeptide of cholecystokinin. On the importance of the peptide bonds” (J Med Chem, 1987)

Organism: Rattus norvegicus
Test: Activity on Amylase release from rat pancreatic acini was determined
Type: functional
In short: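 Dispersed rat pancreatic acini (about 1 mg protein/mL) in Hepes pH 7.4 standard incubation solution with 1% BSA, 1 mM calcium, 5 mM theophylline, gassed 95% O2/5% CO2; incubated 30 min at 37 °C across a concentration range. Amylase measured with Phadebas reagent; release = with minus without secretagogue, as percent of maximal CCK-8 stimulation. Duplicates, means of at least three experiments.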

## CCCC[C@H](NC(=O)[C@H](Cc1ccc(OS(=O)(=O)O)cc1)NC(=O)[C@H](CC(=O)O)NC(=O)OC(C)(C)C)C(=O)NCC(=O)N[C@@H](Cc1c[nH]c2ccccc12)C(=O)N[C@@H](CCCC)C(=O)N[C@@H](CC(=O)O)C(=O)N[C@@H](Cc1ccccc1)C(N)=O
  conc. for maximal amylase release: 300 pM
